The source made the active and inactive calls.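 Rule for the calls: active = growth inhibition above 25% in both replicates, a cutoff set 3 SD above the mean; inconclusive = above 25% in only one replicate; inactive = the rest.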

A short description of the assay: OD615 S. cerevisiae growth inhibition, permissive medium, pilot counter-assay, permissive growth control for S. cerevisiae lifespan shortening project (AID 705). The following applies: OD615, 24 h, at 10 µM, stronger effect = higher value. In a few lines: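 System: S. cerevisiae with engineered DeaD lifespan system. Medium: SC raffinose/galactose permissive medium. Doses: single compound dose of 10 µM, 0.25% DMSO final. Schedule: 24 h exposure, 30 °C. Measured by: OD615 turbidity read. Read-out: growth inhibition.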
For `Cc1cc(C)c(C)c(S(=O)(=O)Nc2ccccc2C(=O)NCCCn2ccnc2)c1C`, the growth inhibition is -28% (inactive). In the case of `COc1ccc(N2CCN(CCCNC(=O)CCCn3c(=O)[nH]c4ccsc4c3=O)CC2)cc1`, the growth inhibition was -10.8% (inactive).

With `CC12COC3(C(=O)Nc4cccnc4)CC1CCC32C` (stereo not given), the growth inhibition is -5.62% (inactive). In the case of `CCOC(=O)C1CCN(C(=O)c2ccc(NC(=O)C3CCCO3)cc2)CC1` (stereo not given), the growth inhibition was -14.9% (inactive). As to `O=C(CSc1oc(-c2ccc(F)cc2)nc1S(=O)(=O)c1ccccc1)NCC1CCCO1` (stereo not given), the growth inhibition is -15.8% (inactive). `O=C(NCC1COc2ccccc2O1)c1ccc(NC(=O)C2CCCO2)cc1` (stereo not given): the growth inhibition is -15.3% (inactive). On to `COc1ccc(N2CCN(CCNC(=O)c3ccc(NC(=O)C4CCCO4)cc3)CC2)cc1` (stereo not given), for which the growth inhibition was -14% (inactive). As for `CC(C)N(C(=O)C1CC(=O)OC12CCCCC2)C(C)C` (stereo not given), the growth inhibition is 1.46% (inactive). With `Cn1nnc2c(NCc3ccco3)nccc21`, the growth inhibition is -26% (inactive).

As to `CCCCNC(=O)c1ccc(NC(=O)C2CCCO2)cc1` (stereo not given), the growth inhibition was -3.29% (inactive). With `CC1Cc2ccccc2N1C(=O)CCS(=O)(=O)c1cccc2nonc12` (stereo not given) the figure was 8.09% (inactive). In the case of `O=C(NCc1cccs1)C1CCCN(S(=O)(=O)c2ccc3c(c2)OCO3)C1` (stereo not given), the growth inhibition was -20.3% (inactive). Take `O=C(CCCOc1ccccc1)Nc1nnc(C2CCCO2)s1` (stereo not given): the growth inhibition is -23.6% (inactive). Then `CC(C)Sc1nc(NCc2ccco2)c2c3c(sc2n1)COC(C)(C)C3`, with 3.17% (inactive); and `CC(=O)c1c(C)n(-c2ccc(N(C)C)cc2)c2ccc(OCC(N)=O)cc12`, with -8.79% (inactive); and `O=C(CS(=O)(=O)c1c[nH]c2ccccc12)Nc1ccc2c(c1)OCCO2`, with -12.2% (inactive). As for `CCn1cc(C(=O)N2CCN(c3ccccn3)CC2)c2cc(OC)c(OC)cc2c1=O`, the growth inhibition is -18% (inactive).

For `CCCCNC(=O)C1C2C=CC3(CN(Cc4ccc(C)cc4)C(=O)C13)O2` (stereo not given), the growth inhibition is 2.61% (inactive). With `COc1ccc(CNC(=O)c2ccc(NC(=O)C3CCCO3)cc2)cc1` (stereo not given) the figure was -16.3% (inactive); with `O=C(CNC(=O)Cn1ccc2ccccc2c1=O)NCCCN1CCN(c2cccc(Cl)c2)CC1`, -15.3% (inactive). Turning to `CCN1CCN(Cc2nc3c(c(=O)n(C)c(=O)n3C)n2CCCc2ccccc2)CC1`, the growth inhibition is -5.05% (inactive). For `COCc1cc(=O)n2c(-c3ccccc3OC)n[nH]c2n1`, the growth inhibition is -14% (inactive). Turning to `Cc1ccccc1C(=O)Nc1nnc(-c2ccc(F)cc2)o1`, the growth inhibition is -3.21% (inactive). With `COc1ccc(-c2cc(NCCc3ccncc3)n3ncnc3n2)cc1`, the growth inhibition is -9.14% (inactive). Take `CCN(CC)c1ccc(NC(=O)c2ccc(NC(=O)C3CCCO3)cc2)c(C)c1` (stereo not given): the growth inhibition was -6.83% (inactive). On to `CCC1(C)Cc2c(sc3c2c2ncnn2c2nnc(SCC(=O)NCc4ccco4)n32)CO1` (stereo not given), for which the growth inhibition was -19.2% (inactive). With `CCN(Cc1ccncc1)C(=O)c1cccc(S(=O)(=O)N2CCOCC2)c1`, the growth inhibition was -4.12% (inactive). Turning to `CC(C)c1ccc(-c2nc(N3CCCC3)nc3n[nH]c(N)c23)cc1`, the growth inhibition is -26.6% (inactive). Then `CCOC(=O)N1CCN(C(=O)CCc2nc3sc4c(c3c(=O)[nH]2)CCCC4)CC1`, with -13.4% (inactive). For `COc1ccc(-c2nc(N3CCOCC3)nc3n[nH]c(N)c23)cc1`, the growth inhibition is -5.32% (inactive). `OC(COCc1cccs1)CN1CCN(c2ccccn2)CC1` (stereo not given): the growth inhibition is -19.5% (inactive). Regarding `CCOC(=O)c1cc(NC(=O)OC)c(C)nc1C`, the growth inhibition is -4.66% (inactive). For `COc1cc(-c2nc3cnccn3c2Nc2ccc3c(c2)OCCO3)ccc1O`, the growth inhibition was -15.6% (inactive). In the case of `CN1CCc2c(sc3c2c(=O)n(-c2ccc(Cl)cc2)c2nncn32)C1`, the growth inhibition is -12.1% (inactive).

Regarding `C(=N\c1nccs1)/c1c[nH]c2ccccc12`, the growth inhibition was -17.6% (inactive). For `CCN1CCN(Cc2nc3c(c(=O)n(C)c(=O)n3C)n2C(C)C(C)=O)CC1` (stereo not given), the growth inhibition is -32.2% (inactive). In the case of `CCCCn1c(C(C)NC(=O)c2cccs2)nc2ccccc21` (stereo not given), the growth inhibition is -10.5% (inactive).

As to `CCn1cc(C(=O)NCc2cccnc2)c2cc(OC)c(OC)cc2c1=O`, the growth inhibition was -18.3% (inactive). For `O=C1C(Cl)=C(Nc2ccccc2O)C(=O)N1c1ccccc1`, the growth inhibition is -42% (inactive). In the case of `O=C(NCc1nc2ccccc2[nH]1)c1ccc(S(=O)(=O)N2CCOCC2)cc1`, the growth inhibition is -9.52% (inactive).

The values are drawn from PubChem BioAssay.
